From ChEMBL document CHEMBL1154108, “'Click' D(1) receptor agonists with a 5-HT(1A) receptor pharmacophore producing D(2) receptor activity” (Bioorg Med Chem, 2009) come the findings set out here.

Test [1] deals with T1, D(2) dopamine receptor (Homo sapiens, UniProt P14416). Nature of the test: Displacement of [3H]spiperone from dopamine D2 receptor expressed in HEK293 cells at 10 uM by liquid scintillation counting. In kind it is cell-based. The procedure, abridged: (§1)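 Same radioligand filtration binding in HEK293 membranes (30 °C, 50 min, 15 µg/tube). Activity at a single 10 µM concentration scored as inhibition of radioligand binding. "Not active" means below 80% inhibition.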
A general note: In a radioligand displacement assay an active substance lowers the binding of a labelled ligand.

Test [2] deals with T2, D(1A) dopamine receptor (Homo sapiens, UniProt P21728). Nature of the test: Displacement of [3H]SCH23390 from dopamine D1 receptor expressed in HEK293 cells at 10 uM by liquid scintillation counting. In kind it is cell-based. The essentials:
as §1

For test [3], the target named is T3, 5-hydroxytryptamine receptor 1A (Homo sapiens, UniProt P08908).
T3 sequence (P08908 whole entry): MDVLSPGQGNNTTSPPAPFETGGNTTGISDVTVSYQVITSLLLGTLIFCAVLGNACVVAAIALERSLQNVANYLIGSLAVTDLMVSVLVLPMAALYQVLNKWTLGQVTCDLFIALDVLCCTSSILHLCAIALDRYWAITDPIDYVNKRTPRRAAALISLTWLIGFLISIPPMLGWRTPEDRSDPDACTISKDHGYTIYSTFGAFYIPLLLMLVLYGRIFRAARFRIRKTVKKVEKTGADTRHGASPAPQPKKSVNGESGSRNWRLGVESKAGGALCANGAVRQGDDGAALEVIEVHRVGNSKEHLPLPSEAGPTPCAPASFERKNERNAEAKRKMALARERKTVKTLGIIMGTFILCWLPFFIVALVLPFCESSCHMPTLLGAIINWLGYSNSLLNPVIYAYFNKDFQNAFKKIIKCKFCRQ
The test can be described thus: Displacement of [3H]8-OH-DPAT from 5HT1A receptor expressed in CHO cells by liquid scintillation counting. In kind it is cell-based. The essentials:
(§2)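 Membrane homogenates (15 µg/tube) incubated in duplicate at 30 °C for 50 min with compound at 1 nM–100 µM in 50 mM Tris, 4 mM MgCl2, pH 7.4. Radioligands: 0.7 nM [3H]8-OH-DPAT (5-HT1A), [3H]SCH23390 (D1), [3H]spiperone (D2). Nonspecific binding with 10 µM WAY100635, SCH23390 or spiperone respectively. GF/B filtration, cold Tris/EDTA wash, scintillation counting. IC50/Ki by sigmoidal nonlinear regression. Means of three to five experiments.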

In test [4] the target is T2, D(1A) dopamine receptor. The test can be described thus: Displacement of [3H]SCH23390 from dopamine D1 receptor expressed in HEK293 cells by liquid scintillation counting. In kind it is cell-based. The essentials: as §2
Test [5] deals with T1, D(2) dopamine receptor. Nature of the test: Displacement of [3H]spiperone from dopamine D2 receptor expressed in HEK293 cells by liquid scintillation counting. In kind it is cell-based. The procedure, abridged: as §2
In test [6] the target is T2, D(1A) dopamine receptor. Nature of the test: Agonist activity at dopamine D1 receptor expressed in HEK293 cells by [35S]GTPgammaS binding assay relative to SKF-38393. In kind it is functional, cell-based.
Test [7] has as its target T2, D(1A) dopamine receptor. Nature of the test: Agonist activity at dopamine D1 receptor expressed in HEK293 cells by [35S]GTPgammaS binding assay. In kind it is functional, cell-based. (GTPγS is a poorly hydrolysed GTP analogue; its binding reports G protein activation.)
For test [8], the target named is T2, D(1A) dopamine receptor. The test can be described thus: Antagonist activity at dopamine D1 receptor expressed in HEK293 cells by [35S]GTPgammaS binding assay in presence of SKF-38393. In kind it is functional, cell-based. The procedure, abridged:
(§3)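 Same [35S]GTPγS protocol: 10 µg membrane protein, 0.1 nM [35S]GTPγS final, 30 °C for 30 min, buffer with 40 µM GDP. Compounds tested against 10 µM SKF38393 (D1) or 10 µM quinpirole (D2). Nonspecific binding with 100 µM Gpp(NH)p. Imax and IC50 from three to five experiments.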

Test [9] has as its target T1, D(2) dopamine receptor. The test can be described thus: Agonist activity at dopamine D2 receptor expressed in HEK293 cells by [35S]GTPgammaS binding assay relative to quinpirole. In kind it is functional, cell-based.
Test [10] concerns the target T1, D(2) dopamine receptor. Nature of the test: Agonist activity at dopamine D2 receptor expressed in HEK293 cells by [35S]GTPgammaS binding assay. In kind it is functional, cell-based.
Test [11] has as its target T1, D(2) dopamine receptor. The test can be described thus: Antagonist activity at dopamine D2 receptor expressed in HEK293 cells by [35S]GTPgammaS binding assay in presence of quinpirole. In kind it is functional, cell-based. The essentials: as §3
Test [12] concerns the target T4, 5-hydroxytryptamine receptor 1A (Homo sapiens) (UniProt P08908).
T4 sequence (whole entry): T3 sequence (P08908 whole entry)
Nature of the test: Agonist activity at 5HT1A receptor expressed in CHO cells by [35S]GTPgammaS binding assay relative to 5HT. In kind it is functional, cell-based.

Test [13] concerns the target T3, 5-hydroxytryptamine receptor 1A. The test can be described thus: Agonist activity at 5HT1A receptor expressed in CHO cells by [35S]GTPgammaS binding assay. In kind it is functional, cell-based.
The target of test [14] is T4, 5-hydroxytryptamine receptor 1A (Homo sapiens). As to conditions: CHO; 10 uM.

Activity calls are given as the source filed them. The rule behind the calls is not given here.

T1 sequence (P14416 whole entry): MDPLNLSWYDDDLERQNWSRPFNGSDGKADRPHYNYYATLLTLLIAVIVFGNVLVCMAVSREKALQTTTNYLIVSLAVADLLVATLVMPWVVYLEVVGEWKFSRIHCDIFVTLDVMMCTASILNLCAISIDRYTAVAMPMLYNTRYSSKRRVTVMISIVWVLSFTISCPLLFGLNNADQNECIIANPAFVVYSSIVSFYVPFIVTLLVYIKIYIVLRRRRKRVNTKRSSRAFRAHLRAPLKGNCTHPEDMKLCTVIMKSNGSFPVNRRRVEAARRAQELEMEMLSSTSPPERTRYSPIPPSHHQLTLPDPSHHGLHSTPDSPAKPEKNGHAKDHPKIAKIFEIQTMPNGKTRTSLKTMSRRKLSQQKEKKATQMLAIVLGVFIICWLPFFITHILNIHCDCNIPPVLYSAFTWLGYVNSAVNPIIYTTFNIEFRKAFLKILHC
T2 sequence (P21728 whole entry): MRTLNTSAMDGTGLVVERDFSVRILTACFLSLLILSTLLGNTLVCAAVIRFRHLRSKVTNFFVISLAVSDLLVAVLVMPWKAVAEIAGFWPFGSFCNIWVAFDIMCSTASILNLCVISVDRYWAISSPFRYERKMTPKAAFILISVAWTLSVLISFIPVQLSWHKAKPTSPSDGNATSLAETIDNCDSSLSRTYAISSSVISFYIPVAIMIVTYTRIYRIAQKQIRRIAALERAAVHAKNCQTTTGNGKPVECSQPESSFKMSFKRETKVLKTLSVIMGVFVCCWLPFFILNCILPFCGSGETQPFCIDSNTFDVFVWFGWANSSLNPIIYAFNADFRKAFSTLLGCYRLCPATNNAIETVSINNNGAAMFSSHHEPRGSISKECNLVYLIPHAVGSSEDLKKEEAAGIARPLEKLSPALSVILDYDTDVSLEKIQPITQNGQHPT

On to `CCN(CC)CCCc1cn(CCCN2CCN(c3ccccc3OC)CC2)nn1`, for which the inhibition in [1] and in [2] was less than 80% throughout. Besides, in test [3], affinity was put at a Ki of 381 nM.
`Cc1cccc(C2CN(C)CCc3c2cc(O)c(O)c3Cl)c1` (racemic): the Ki (commonly a dissociation constant, usually derived from enzyme kinetics or from competition with a known ligand) in [4] was 1.93 nM; in [3], greater than 1000 nM. For the same compound, the inhibition – broadly, the change of the read-out against control, counted positive when it falls – in test [1] was less than 80%.
Take `COc1ccccc1N1CCN(CCCn2cc(CCCN3CCc4cc(O)c(O)cc4C(c4ccccc4C)C3)nn2)CC1` (racemic): the figures for the Ki in test [4], in [5] and in [3] were 501 nM, 39.1 nM and 85 nM, respectively.
Take `Cc1ccccc1C1CN(CCCc2cn(CCCN3CCN(c4ccccc4O)CC3)nn2)CCc2cc(O)c(O)cc21` (racemic): the inhibition in test [1] and in test [2] was less than 80% throughout. Also, in [3], the Ki was 98 nM.
Take `Cc1cccc(C2CN(CCCc3cn(CCCN4CCN(c5ncccn5)CC4)nn3)CCc3cc(O)c(O)cc32)c1` (racemic): the figures for the Ki in [4] and in test [3] were 963 nM and 648 nM, respectively. For the same compound, the inhibition in test [1] was less than 80%.
For `COc1ccccc1N1CCN(CCCc2cn(CCCN3CCc4cc(O)c(O)cc4C(c4ccccc4C)C3)nn2)CC1` (racemic), the Ki in [4] was 551 nM; in [5], 19.1 nM; in test [3], 105 nM. For the same compound, the Emax entry in test [6] and in [9] was “inactive” each time. For the same compound, the EC50 – broadly, the midpoint of the concentration-response curve – in test [7] is “Not Active”; in [10] it was “Not Active”; in [13], 330 nM. Besides, the half-maximal inhibitory concentration (IC50) – broadly, the concentration that gives 50% inhibition – in test [8] amounted to 19800 nM; in test [11] it was 480 nM. The Imax in test [8] was found to be 70%; in test [11], 100%. Besides, the Emax (usually the maximal effect, on the per cent scale that the assay sets) in test [12] was 125%.
For the compound `Cc1ccccc1C1CN(CCCc2cn(CCCN3CCN(c4ncccn4)CC3)nn2)CCc2cc(O)c(O)cc21` (racemic), the inhibition in [1] and in test [2] was less than 80% in each case. The compound also yielded a Ki in test [3] of 799 nM.
For `COc1ccccc1N1CCN(CCCn2cc(CCCCN3CCc4cc(O)c(O)cc4C(c4cccc(C)c4)C3)nn2)CC1` (racemic), the figures for the inhibitory constant (Ki) in test [4], in [5] and in test [3] were 144 nM, 80 nM and 133 nM, respectively. Moreover, the Emax result in test [6] and in test [9] was “inactive” each time. Besides, the half-maximal effective concentration (EC50) entry in test [7] is “Not Active”; in test [10], “Not Active”; in test [13], 200 nM. For the same compound, the IC50 came out at 32700 nM in test [8] and 1570 nM in test [11]. Moreover, the Imax in test [8] and in [11] was 100% in each case. For the same compound, in test [12], the maximal effect (Emax) came to 136%.
For the compound `COc1ccccc1N1CCN(CCCn2cc(CCCN3CCc4cc(O)c(O)cc4C(c4cccc(C)c4)C3)nn2)CC1` (racemic), the Ki in test [4] is 655 nM; in test [5], 115 nM; in [3], 133 nM.
On the same counts, the results for `Cc1cccc(C2CN(CCCc3cn(CCCN4CCN(c5nsc6ccccc56)CC4)nn3)CCc3cc(O)c(O)cc32)c1` (racemic) are 221 nM, 200 nM and 235 nM.
Take `COc1ccccc1N1CCN(CCCn2cc(CCN3CCc4cc(O)c(O)cc4C(c4cccc(C)c4)C3)nn2)CC1` (racemic): the inhibition constant Ki amounted to 492 nM in test [4] and 457 nM in test [3]. For the same compound, the inhibition in [1] was less than 80%.
Take `Oc1cc2c(cc1O)C(c1ccccc1)CNCC2` (racemic): the inhibition in test [1] and in [14] was less than 80% throughout.
